According to article PMC4451255 (Bioorganic & medicinal chemistry, 2015):
Where a chain is given by its changes, count along the chain named.

Columns and labels:
P720C/H755C PTPH-1 [1] = experiment: FlAsH inhibition of purified PTP catalytic domain, pNPP assay; format: biochemical, human; conditions: purified enzyme 50 nM, one equivalent of FlAsH
How it was run: (§1)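 His6-tagged PTP catalytic domains (50 nM) are pre-incubated 120 min at 37 °C with test compound or DMSO (1% v/v). Activity is then assayed at 37 °C with pNPP at each enzyme's previously determined KM in 50 mM 3,3-dimethylglutarate pH 7.0, 1 mM EDTA, 50 mM NaCl. The reaction is quenched with NaOH and A405 read. Activity is normalized to DMSO-only control, triplicate, ≥3 independent experiments.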

P720C/H755C PTPH-1 [2] = experiment: FlAsH inhibition of total PTP activity of crude E. coli lysates, pNPP; format: biochemical, human; conditions: whole-cell E. coli lysate
How it was run: (§2)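 Cells are lysed by French press (~2000 psi) in 50 mM Tris pH 7.8, 500 mM NaCl, 5 mM imidazole. Clarified lysate takes compound or DMSO (1%) for 120 min at 37 °C. Total pNPP activity is normalized to DMSO.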

P2285C/Q2320C FAP-1 [3] = experiment: FlAsH inhibition of purified PTP catalytic domain, pNPP assay; format: biochemical, human; conditions: purified enzyme 50 nM, one equivalent of FlAsH
How it was run: as §1

V368C Shp2 [4] = molecular target: T1, V368C Shp2 (Homo sapiens, UniProt Q06124, V368C); experiment: SDS/PAGE and fluorescence visualization of protein/FlAsH complexes; format: binding; conditions: 6 μM FlAsH, 2 μg enzyme, UV visualization, band at approximately 37 kD
T1 sequence (Q06124 247-517 V368C limits assumed): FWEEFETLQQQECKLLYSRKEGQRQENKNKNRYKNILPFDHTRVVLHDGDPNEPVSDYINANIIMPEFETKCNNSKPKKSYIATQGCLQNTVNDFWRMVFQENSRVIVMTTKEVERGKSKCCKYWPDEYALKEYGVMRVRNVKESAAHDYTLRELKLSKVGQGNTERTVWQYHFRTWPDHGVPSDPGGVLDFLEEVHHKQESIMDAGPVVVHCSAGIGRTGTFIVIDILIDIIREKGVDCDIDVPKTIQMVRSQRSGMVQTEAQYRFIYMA

wild-type PTP1B [5] = experiment: FlAsH inhibition of purified PTP catalytic domain, pNPP assay; format: biochemical, human; conditions: purified enzyme 50 nM, 120-minute pre-incubation
How it was run: as §1

P87C/A122C PTP1B [6] = molecular target: T2, P87C/A122C PTP1B (Homo sapiens, UniProt P18031, A122C/P87C); experiment: SDS/PAGE and fluorescence visualization of protein/FlAsH complexes; format: binding; conditions: 6 μM FlAsH, UV visualization, band at 45 kD
T2 sequence (P18031 3-277 P87C/A122C limits assumed): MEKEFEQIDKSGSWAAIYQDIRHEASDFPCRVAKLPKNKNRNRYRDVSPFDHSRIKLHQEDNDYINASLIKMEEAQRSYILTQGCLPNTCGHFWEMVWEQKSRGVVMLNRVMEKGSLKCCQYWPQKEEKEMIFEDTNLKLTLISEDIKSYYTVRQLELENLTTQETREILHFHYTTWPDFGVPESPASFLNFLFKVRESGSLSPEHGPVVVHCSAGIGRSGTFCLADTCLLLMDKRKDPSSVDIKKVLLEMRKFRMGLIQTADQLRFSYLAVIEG

wild-type HePTP [7] = experiment: FlAsH inhibition of purified PTP catalytic domain, pNPP assay; format: biochemical, human; conditions: purified enzyme 50 nM, one equivalent of FlAsH
How it was run: as §1

wild-type PTPH-1 [8] = experiment: FlAsH inhibition of total PTP activity of crude E. coli lysates, pNPP; format: biochemical, human; conditions: whole-cell E. coli lysate, FlAsH concentrations that strongly inhibit the mutant
How it was run: as §2

V368C Shp2 [9] = molecular target: T1, V368C Shp2; experiment: Mass-spectrometry-based FlAsH-induced cysteine-protection assay; format: binding; conditions: 2.7 μM enzyme, 27 μM FlAsH, 50 mM iodoacetic acid, LC/MS/MS
How it was run: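 Enzyme (2.7 μM) is incubated 30 min with 27 μM test compound or DMSO in pH 7.0 dimethylglutarate/EDTA/1 mM TCEP. Free cysteines are carboxymethylated with 50 mM iodoacetic acid (30 min), quenched with 100 mM TCEP, precipitated and gel-separated, then trypsin-digested in gel. Nano-LC/MS/MS uses HCD. Peptide precursor intensity ratios (compound/DMSO) are normalized to the mean of non-cysteine peptide ratios.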

wild-type Shp2 [10] = molecular target: T3, wild-type Shp2 (Homo sapiens, UniProt Q06124); experiment: SDS/PAGE and fluorescence visualization of protein/FlAsH complexes; format: binding; conditions: 6 μM FlAsH, 2 μg enzyme, UV visualization
T3 sequence (Q06124 247-517 limits assumed): T1 sequence (Q06124 247-517 V368C limits assumed) with C122V

P87C/A122C PTP1B [11] = molecular target: T2, P87C/A122C PTP1B; experiment: FlAsH inhibition of purified PTP catalytic domain, pNPP assay; format: biochemical; conditions: purified enzyme 50 nM, time-dependent
How it was run: (§3)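 No pre-incubation. pNPP at the enzyme's KM is held with 500 nM test compound or DMSO (1%) in pH 7.0 PTP buffer at 37 °C, and reactions are started by adding His6-tagged catalytic domain (50 nM). A405 is monitored continuously at 37 °C. Rates over 1-min windows are normalized to DMSO control; three independent runs are averaged and fitted as single-variable exponential decay.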

P87C PTP1B [12] = molecular target: T4, P87C PTP1B (Homo sapiens, UniProt P18031, P87C); experiment: as above; format: biochemical; conditions: 500 nM FlAsH, continuous pNPP assay
T4 sequence (P18031 3-277 P87C limits assumed): T2 sequence (P18031 3-277 P87C/A122C limits assumed) with C120A
How it was run: as §3

wild-type FAP-1 [13] = experiment: FlAsH inhibition of total PTP activity of crude E. coli lysates, pNPP; format: biochemical, human; conditions: whole-cell E. coli lysate, FlAsH concentrations that strongly inhibit the mutant
How it was run: as §2

P87C PTP1B [14] = molecular target: T4, P87C PTP1B; experiment: SDS/PAGE and fluorescence visualization of protein/FlAsH complexes; format: binding; conditions: 6 μM FlAsH, UV visualization
P160C/V184C HePTP [15] = experiment: FlAsH inhibition of purified PTP catalytic domain, pNPP assay; format: biochemical, human; conditions: purified enzyme 50 nM, one equivalent of FlAsH
wild-type Shp2 [16] = molecular target: T3, wild-type Shp2; experiment: FlAsH inhibition of purified PTP catalytic domain, pNPP assay; format: biochemical
How it was run: (§4)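 Two set-ups, both using His6-tagged catalytic domain (50 nM) and pNPP in pH 7.0 3,3-dimethylglutarate buffer. In the first, enzyme is incubated with 125 nM test compound plus β-mercaptoethanol (0–1 mM), then activity is normalized to no-compound controls. In the second, there is no pre-incubation: pNPP at the enzyme's KM sits with a fixed compound level at 37 °C, enzyme starts the reaction, and A405 is followed continuously.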

wild-type FAP-1 [17] = experiment: FlAsH inhibition of purified PTP catalytic domain, pNPP assay; format: biochemical, human; conditions: purified enzyme 50 nM, one equivalent of FlAsH
How it was run: as §1

wild-type PTPH-1 [18] = experiment: as above; format: biochemical, human; conditions: purified enzyme 50 nM, one equivalent of FlAsH
How it was run: as §1

wild-type PTP1B [19] = experiment: SDS/PAGE and fluorescence visualization of protein/FlAsH complexes; format: binding, human; conditions: 6 μM FlAsH, UV visualization
V368C Shp2 [20] = molecular target: T1, V368C Shp2; experiment: FlAsH inhibition of purified PTP catalytic domain, pNPP assay; format: biochemical
How it was run: as §4

P160C/V184C HePTP [21] = experiment: FlAsH inhibition of total PTP activity of crude E. coli lysates, pNPP; format: biochemical, human; conditions: whole-cell E. coli lysate
wild-type HePTP [22] = experiment: FlAsH inhibition of total PTP activity of crude E. coli lysates, pNPP; format: biochemical, human; conditions: whole-cell E. coli lysate, FlAsH concentrations that strongly inhibit the mutant
How it was run: as §2

P2285C/Q2320C FAP-1 [23] = experiment: as above; format: biochemical, human; conditions: whole-cell E. coli lysate
How it was run: as §2

[24] = 500 nM FlAsH, continuous pNPP assay, no pre-incubation

O=C(O)c1ccccc1-c1c2ccc(=O)c([As]3SCCS3)c-2oc2c([As]3SCCS3)c(O)ccc12 [FlAsH]
inhibition of phosphatase activity (P720C/H755C PTPH-1 [1]): novel sensitivity to FlAsH | inhibition of total PTP activity of lysate (P720C/H755C PTPH-1 [2]): strongly inhibited | inhibition of phosphatase activity (P2285C/Q2320C FAP-1 [3]): drastically reduced catalytic activity | fluorescent band of protein/FlAsH conjugate after SDS/PAGE (V368C Shp2 [4]): strongly fluorescent band | effect of FlAsH on enzymatic activity (wild-type PTP1B [5]): unaffected | fluorescent band of protein/FlAsH conjugate after SDS/PAGE (P87C/A122C PTP1B [6]): strongly fluorescent band | inhibition of phosphatase activity (wild-type HePTP [7]): not significantly inhibited | inhibition of total PTP activity of lysate (wild-type PTPH-1 [8]): no effects | protection of cysteines from modification by IAA (V368C Shp2 [9]): strongly protects C333, C367, and C368 | fluorescent band of protein/FlAsH conjugate after SDS/PAGE (wild-type Shp2 [10]): not present | inhibition by FlAsH (P87C/A122C PTP1B [11]): potently inhibited | time for phosphatase activity to decrease to 50% of initial rate (P87C PTP1B [12]): approximately 10 minutes | inhibition of total PTP activity of lysate (wild-type FAP-1 [13]): no effects | fluorescent band of protein/FlAsH conjugate after SDS/PAGE (P87C PTP1B [14]): fail to produce strongly fluorescent bands | inhibition of phosphatase activity (P160C/V184C HePTP [15]): drastically reduced catalytic activity | effect of β-mercaptoethanol on FlAsH's inhibitory effects (wild-type Shp2 [16]; 125 nM FlAsH, varying β-ME): attenuates | time to 50% activity (wild-type Shp2 [16]; [24]): ~ 11 minutes | inhibition of phosphatase activity (wild-type FAP-1 [17]): not significantly inhibited | inhibition of phosphatase activity (wild-type PTPH-1 [18]): not significantly inhibited | fluorescent band of protein/FlAsH conjugate after SDS/PAGE (wild-type PTP1B [19]): fail to produce strongly fluorescent bands | effect of β-mercaptoethanol on potency of FlAsH inhibition (V368C Shp2 [20]; 125 nM FlAsH, varying β-ME up to 8,000 times excess): no significant changes | time to 50% activity (V368C Shp2 [20]; [24]): ~ 7 minutes | inhibition of total PTP activity of lysate (P160C/V184C HePTP [21]): strongly inhibited | inhibition of total PTP activity of lysate (wild-type HePTP [22]): no effects | inhibition of total PTP activity of lysate (P2285C/Q2320C FAP-1 [23]): strongly inhibited
